GSTO1 inh: counter-screen for RBBP9 inhibitors: inhibitors of human GSTO1; inhibition, % at 5.96 µM; actives 1.1% (n = 300,000); recombinant GSTO1, activity-based probe fluorescence polarization; P78417;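 active = inhibition above the campaign mean inhibition plus 3 SD, cut at about 35% in these data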
PAD4 inh: blocks human protein arginine deiminase 4 | Q9UM07 | recombinant PAD4, RCA probe fluorescence polarization | inhibition, % at 6.36 µM | actives 0.41% (n = 330,000) | AID 485272;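 active = percent inhibition above a cutoff equal to the mean of all tested compounds plus 3 SD, cut at about 15% in these data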
Target sequence (Q9UM07 whole entry, looked up): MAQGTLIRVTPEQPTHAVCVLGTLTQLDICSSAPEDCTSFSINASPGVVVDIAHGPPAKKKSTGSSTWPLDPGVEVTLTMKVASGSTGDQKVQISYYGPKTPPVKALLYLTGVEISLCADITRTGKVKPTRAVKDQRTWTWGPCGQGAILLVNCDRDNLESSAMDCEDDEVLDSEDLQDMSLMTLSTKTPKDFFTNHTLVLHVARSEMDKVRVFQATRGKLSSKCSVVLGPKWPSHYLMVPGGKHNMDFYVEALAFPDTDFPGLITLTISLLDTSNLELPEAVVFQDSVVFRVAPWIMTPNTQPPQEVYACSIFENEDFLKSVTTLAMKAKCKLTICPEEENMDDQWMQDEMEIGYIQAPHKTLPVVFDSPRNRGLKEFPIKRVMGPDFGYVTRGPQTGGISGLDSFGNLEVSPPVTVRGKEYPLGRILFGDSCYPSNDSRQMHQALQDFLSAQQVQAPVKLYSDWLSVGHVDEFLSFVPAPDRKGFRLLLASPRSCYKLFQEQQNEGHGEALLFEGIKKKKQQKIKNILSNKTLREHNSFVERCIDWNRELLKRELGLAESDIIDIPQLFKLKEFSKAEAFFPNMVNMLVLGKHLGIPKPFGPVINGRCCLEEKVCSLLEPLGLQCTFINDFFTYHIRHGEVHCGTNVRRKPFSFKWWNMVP
Apaf1 inhib: human Apaf-1 inhibition | O14727 | reconstituted apoptosome caspase-3 activity, DEVD-Rh110 fluorescence | inhibition, % at 20 µM | actives 0.71% (n = 330,000) | AID 489030; active = inhibition of at least 40% at 20 µM
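Medium: Hepes buffer, pH 7.5 / System: biochemical Apaf-1 apoptosome reconstitution / Measured by: Rh110 fluorescence, excitation 480 nm, emission 540 nm / Times: compound with Apaf-1, dATP, procaspase-3 30 min, then 50 min reaction, room temperature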
Rin1 Abl inh: inhibitors of human Rin1-Abl protein interaction. TR-FRET Rin1/Abl binding, biochemical. AID 588664. actives 0.4% (n = 360,000). inhibition, % at 7.35 µM. P00519+Q13671; in the data active = inhibition above about 5%, passing the limit was not always enough
SUMO HTRF inh: blocks human SUMOylation mediated by UBC9 | HTRF SUMOylation assay, SAE1/SAE2 + UBC9, in vitro | inhibition, % at 35 µM | actives 0.36% (n = 290,000) | AID 2006; in the data active = inhibition above about 50%, passing the limit was not always enough
UBC13 polyUb: human UBC13 polyubiquitination inhibition; actives 0.47% (n = 330,000); AID 485273; inhibition, % at 20 µM; UBC13 polyubiquitin chain formation, TR-FRET; in the data active = inhibition above about 45%, passing the limit was not always enough
Apaf-1 inh conf2: Apaf-1 inhibition, single-dose confirmed. shares compounds with Apaf1 inhib. inhibition, % at 20 µM. actives 25% (n = 1,800). reconstituted apoptosome, caspase-3 DEVD-Rh110 fluorescence;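 active = mean inhibition of at least 40% at 20 µM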
Rh110 interf inh: Rh110 signal interference in Apaf-1 inhibitor counter-screen. shares compounds with Apaf1 inhib. Rh110 fluorescence interference, quenched caspase reaction. activation (fluorescence interference), % at 20 µM. 1,800 tested, under 10 active;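 active = signal rise of 40% or more at 20 µM, treated as a fluorescence artifact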
Apaf1 inh interf: shows fluorescence interference in the Apaf-1 inhibitor assay format | shares compounds with Apaf1 inhib | fluorescence interference counterscreen, Apaf-1 assay format | IC50, µM | 460 tested, under 10 active; call rule not given here
Large screens that a line does not name were inactive (follow-up assays come after a bar, where shown). An excerpt weighted towards active compounds, which were near 2.2% of everything screened.

CCC(=C(c1ccc(O)cc1)c1ccc(OCCN(C)C)cc1)c1ccccc1	none (no result: GSTO1 inh, PAD4 inh, Apaf1 inhib, SUMO HTRF inh, UBC13 polyUb)
Cc1ccc(N2CCN(S(=O)(=O)c3cccs3)CC2C)cc1 (configuration not stated)	Apaf1 inhib 62 | Apaf-1 inh conf2 inactive | Rh110 interf inh inactive
CC[C@H](C)[C@@H]1NC(=O)[C@H]([C@@H](C)CC)NC(=O)[C@@H](CC(C)C)NC(=O)[C@H](Cc2ccccc2)NC(=O)[C@H](Cc2ccccc2)NC(=O)[C@@H]2CCCN2C(=O)[C@@H]2CCCN2C(=O)[C@H](C(C)C)NC(=O)[C@H](CC(C)C)NC1=O	Apaf1 inhib 54 (no result: GSTO1 inh, SUMO HTRF inh) | Apaf-1 inh conf2 inactive | Rh110 interf inh inactive
COc1cc(-c2ccc(Nc3ccccc3C(=O)O)c(OC)c2)ccc1Nc1ccccc1C(=O)O	Apaf1 inhib 48, SUMO HTRF inh inconclusive (no result: GSTO1 inh, PAD4 inh) | Apaf-1 inh conf2 49 | Rh110 interf inh inactive | Apaf1 inh interf inactive
CC1CCN(CCc2nc3cc(NC(=O)COc4ccccc4)ccc3n2C)CC1	Apaf1 inhib 52 | Apaf-1 inh conf2 inactive | Rh110 interf inh inactive
COc1ccc(N2CCN(Cc3nc4scc(-c5ccccc5)c4c(=O)[nH]3)CC2)cc1	Apaf1 inhib 44 | Apaf-1 inh conf2 inactive | Rh110 interf inh inactive
O=C1c2ccccc2-c2onc3c(N4CCN(CCO)CC4)cc(N4CCN(C(=O)c5ccco5)CC4)c1c23	GSTO1 inh 37, Apaf1 inhib 52 | Apaf-1 inh conf2 inactive | Rh110 interf inh inactive
CCO[C@@H]1OC(C(=O)NCc2ccccc2)=C[C@H](c2ccccc2)[C@H]1CCCO	none
CCOC(=O)CNCCC(=O)c1ccc(Br)cc1	Apaf1 inhib 58 | Apaf-1 inh conf2 inactive | Rh110 interf inh inactive
O=C1N[C@@H](Cc2ccccc2)C(=O)N2[C@H]3Nc4ccccc4[C@@]3([C@]34C[C@H]5C(=O)N[C@@H](Cc6ccccc6)C(=O)N5[C@H]3Nc3ccccc34)C[C@@H]12	none (no result: Rin1 Abl inh, SUMO HTRF inh)
S=C1NC[C@H](c2ccccc2)N1CCCCC1CCCCC1	none
COc1ccc(Cn2c(N)c(C#N)c3nc4ccccc4nc32)cc1OC	Apaf1 inhib 86 | Apaf-1 inh conf2 inactive | Rh110 interf inh inactive
CCSc1ncc(Cl)c(C(=O)Nc2ccc(S(=O)(=O)Nc3ncccn3)cc2)n1	none
O=C(Nc1ccncc1)c1cc(-c2cccc(Br)c2)nc2ccccc12	Apaf1 inhib 47 (no result: SUMO HTRF inh) | Apaf-1 inh conf2 inactive | Rh110 interf inh inactive
O=C1C(=O)c2c(C(=O)c3ccccc3)coc2-c2ccccc21	Apaf1 inhib 55 | Apaf-1 inh conf2 inactive | Rh110 interf inh inactive
CCN(CC)CCNC(=O)c1cn(-c2ccccc2)nc1-c1cccs1	none
CC(=O)c1ccc2c(c1)c(C#N)c1ccccc1[n+]2[O-]	Apaf1 inhib 74 (no result: GSTO1 inh, PAD4 inh) | Apaf-1 inh conf2 42 | Rh110 interf inh inactive | Apaf1 inh interf inactive
CCN(CC)CCN(C(=O)c1ccc(C(=O)c2ccccc2)cc1)c1nc2ccc(OC)cc2s1	Apaf1 inhib 44 | Apaf-1 inh conf2 inactive | Rh110 interf inh inactive
CC(=O)Nc1ccc(C(=O)N2CCCCC2c2cc(C(=O)NCc3cccnc3)no2)cc1 (configuration not stated)	none (no result: GSTO1 inh, PAD4 inh, Apaf1 inhib, SUMO HTRF inh, UBC13 polyUb)
Cc1ccc(Nc2nc(N3CCOCC3)nc(N3CCOCC3)n2)cc1	none
COc1cc2oc(=O)cc(CN3CCN(c4ccccc4F)CC3)c2cc1Cl	none (no result: GSTO1 inh, PAD4 inh, Apaf1 inhib, SUMO HTRF inh, UBC13 polyUb)
CCOC(=O)N1CCN(c2cc(NCCC(=O)O)c3c4c(onc24)-c2ccccc2C3=O)CC1	GSTO1 inh 60, Apaf1 inhib 75 | Apaf-1 inh conf2 54 | Rh110 interf inh inactive | Apaf1 inh interf 6.3
NS(=O)(=O)c1ccc(NCc2cnc3ccccc3n2)cc1	none (no result: GSTO1 inh, PAD4 inh, Apaf1 inhib, SUMO HTRF inh, UBC13 polyUb)
COc1ccc(NC(=O)CCn2c(=S)[nH]c3ccccc3c2=O)cc1	Apaf1 inhib 86 | Apaf-1 inh conf2 inactive | Rh110 interf inh inactive
COc1ccc(NC(=O)[C@H](C)NC(=O)C2CCN(S(=O)(=O)c3ccc(C)cc3)CC2)cc1OC	none
O=C(COC(=O)c1cc(NS(=O)(=O)c2cccs2)ccc1O)Nc1ccc(F)c(F)c1F	none
Fc1ccc(N2CCN(c3nc(CN4CCOCC4)nc4scc(-c5ccccc5)c34)CC2)cc1	Apaf1 inhib 41 | Apaf-1 inh conf2 inactive | Rh110 interf inh inactive
CCC(=O)Nc1nnc(S(=O)(=O)N(C)c2cc(C)cc(C)c2)s1	none (no result: GSTO1 inh, PAD4 inh)
COc1ccc2nc(SCC(=O)NCc3ccc(S(N)(=O)=O)cc3)[nH]c2c1	none
COC(=O)C1=C(C)N(CC2CC2)C(=NCc2cc(OC)c(OC)c(OC)c2)N[C@H]1c1ccccc1	none
COc1cc2c(cc1OC)CN(Cc1cc(=O)n3c(-c4ccccc4)csc3n1)CC2	Apaf1 inhib 42 | Apaf-1 inh conf2 inactive | Rh110 interf inh inactive
Cn1c(=O)c2c(nc(CN3CCc4ccccc4C3)n2Cc2cccc(Cl)c2)n(C)c1=O	Apaf1 inhib 51 | Apaf-1 inh conf2 inactive | Rh110 interf inh inactive
CSc1ncnc2c1ncn2CCCNCCc1ccccn1	none (no result: GSTO1 inh, PAD4 inh, Apaf1 inhib, SUMO HTRF inh, UBC13 polyUb)
O=C(CCNS(=O)(=O)c1ccccc1C(F)(F)F)N1CCN(S(=O)(=O)c2cccc(F)c2)CC1	none (no result: SUMO HTRF inh)
CCn1cc(CN2CCCC(C(=O)Nc3cccc(-c4cc5ccccc5[nH]4)c3)C2)cn1 (configuration not stated)	none
O=C(COc1cccnc1[N+](=O)[O-])Nc1ccc(F)cc1	none (no result: GSTO1 inh, SUMO HTRF inh)
COc1ccc(NC(=O)c2cc(-c3cccnc3)nc3ccc(C)cc23)cc1OC	none (no result: GSTO1 inh, PAD4 inh, Apaf1 inhib, UBC13 polyUb)
Cc1ccc(-c2cc[n+](Cc3ccccc3)cc2)cc1	none
CCN(c1ccccc1)S(=O)(=O)c1cccc(C(=O)NCCN2CCOCC2)c1	Apaf1 inhib 44 (no result: GSTO1 inh, SUMO HTRF inh) | Apaf-1 inh conf2 inactive | Rh110 interf inh inactive
c1ccc(C[C@H]2CN=C(Nc3ccccc3)N2CC2CCCCC2)cc1	none (no result: GSTO1 inh, SUMO HTRF inh)
Cc1ccc(S(=O)(=O)NCc2ccccc2)cc1C(=O)N1CCN(c2ccccc2)CC1	Apaf1 inhib 58 (no result: GSTO1 inh, SUMO HTRF inh) | Apaf-1 inh conf2 inactive | Rh110 interf inh inactive
COc1ccc(Cl)cc1C(=O)NC1CC(C)(C)NC(C)(C)C1	none (no result: GSTO1 inh, PAD4 inh, Apaf1 inhib, SUMO HTRF inh, UBC13 polyUb)
CCC1Cc2[nH]c(=S)[nH]c(=O)c2C(c2ccc(Cl)cc2)O1 (configuration not stated)	none (no result: GSTO1 inh, PAD4 inh, Apaf1 inhib, SUMO HTRF inh, UBC13 polyUb)
COc1c(Cl)cc(C(=O)NN)cc1Cl	none

Screens (PubChem)
